According to ChEMBL document CHEMBL1145787, “Synthesis and structure-activity relationship of N-substituted 4-arylsulfonylpiperidine-4-hydroxamic acids as novel, orally active matrix metalloproteinase inhibitors for the treatment of osteoarthritis” (J Med Chem, 2003):

Legend:
[1] = Time of peak concentration of compound was determined in rabbit at 25 mg/kg orally; format: ADME, organism-based, Oryctolagus cuniculus; parameters: dose 25 mg/kg, route oral; details: in vivo, po
In short: (§1)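 Single oral dose of 25 mg/kg in Sprague–Dawley rats, New Zealand rabbits, Beagle dogs and Cynomolgus monkeys. Mean plasma pharmacokinetics; Cmax is the maximum plasma concentration and Tmax is the time of peak concentration.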

[2] = Area under concentration-time curve of compound was determined in rabbit at 5 mg/kg intravenously admn.; format: ADME, organism-based, Oryctolagus cuniculus; parameters: dose 5 mg/kg, route intravenous; details: in vivo, iv, read-out: AUC 0
In short: (§2)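 Single-dose PK in Sprague–Dawley rats, New Zealand rabbits, Beagle dogs and cynomolgus monkeys. Dosing was 25 mg/kg oral or 5 mg/kg iv. Plasma concentration–time profiles gave the apparent elimination half-life (T1/2) and the area under the concentration–time curve (AUC). Parameters are reported as means.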

[3] = Area under concentration-time curve of compound was determined in dog at 5 mg/kg intravenously admn.; format: ADME, organism-based, Canis lupus familiaris; parameters: dose 5 mg/kg, route intravenous; details: in vivo, iv, read-out: AUC 0; in short: as §2
[4] = Area under concentration-time curve of compound was determined in rat at 25 mg/kg orally; format: ADME, organism-based; parameters: dose 25 mg/kg, route oral; details: in vivo, po; in short: as §2
[5] = Apparent elimination half life of compound was determined in rabbit at 5 mg/kg intravenously admn.; format: ADME, organism-based, Oryctolagus cuniculus; parameters: dose 5 mg/kg, route intravenous; details: in vivo, iv; in short: as §2
[6] = Total clearance of compound was determined in dog at 5 mg/kg intravenously admn.; format: ADME, organism-based, Canis lupus familiaris; parameters: dose 5 mg/kg, route intravenous; details: in vivo, iv, read-out: CLT
In short: (§3)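 Single iv dose of 5 mg/kg in Sprague–Dawley rats, New Zealand rabbits, Beagle dogs and Cynomolgus monkeys. Mean plasma pharmacokinetics: C0 is the concentration at T=0, Vdss the volume of distribution at steady state, and CLT the total clearance.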

Collagenase 3 = Collagenase 3 (Homo sapiens, UniProt P45452)
[7] = Area under concentration-time curve of compound was determined in dog at 25 mg/kg orally; format: ADME, organism-based, Canis lupus familiaris; parameters: dose 25 mg/kg, route oral; details: in vivo, po; in short: as §2
[8] = Peak concentration of compound at Time = 0 was determined in rat at 5 mg/kg intravenously admn.; format: ADME, organism-based; parameters: dose 5 mg/kg, route intravenous; details: in vivo, iv; in short: as §3
[9] = molecular target: Matrix metalloproteinase-14 (Homo sapiens, UniProt P50281); assay: Inhibition of Matrix metalloprotease-14
In short: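 Inhibitor concentrations run in triplicate; IC50 from a four-parameter logistic fit within a single experiment, reported as the mean of triplicate values.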

[10] = Time of peak concentration of compound was determined in rat at 25 mg/kg orally; format: ADME, organism-based; parameters: dose 25 mg/kg, route oral; details: in vivo, po; in short: as §1
[11] = Apparent elimination half life of compound was determined in rabbit at 25 mg/kg orally; format: ADME, organism-based, Oryctolagus cuniculus; parameters: dose 25 mg/kg, route oral; details: in vivo, po; in short: as §2
[12] = molecular target: Matrix metalloproteinase-9 (Homo sapiens, UniProt P14780); assay: In vitro inhibitory activity against matrix metalloprotease-9.
[13] = Area under concentration-time curve of compound was determined in monkey at 5 mg/kg intravenously admn.; format: ADME, organism-based; parameters: dose 5 mg/kg, route intravenous; details: simiiformes, in vivo, iv, read-out: AUC 0; in short: as §2
[14] = Total clearance of compound was determined in rat at 5 mg/kg intravenously admn.; format: ADME, organism-based; parameters: dose 5 mg/kg, route intravenous; details: in vivo, iv, read-out: CLT; in short: as §3
[15] = Time of peak concentration of compound was determined in monkey at 25 mg/kg orally; format: ADME, organism-based; parameters: dose 25 mg/kg, route oral; details: simiiformes, in vivo, po; in short: as §1
[16] = Apparent elimination half life of compound was determined in monkey at 5 mg/kg intravenously admn.; format: ADME, organism-based; parameters: dose 5 mg/kg, route intravenous; details: simiiformes, in vivo, iv; in short: as §2
[17] = Apparent elimination half life of compound was determined in dogt at 5 mg/kg intravenously admn.; format: ADME, organism-based, Canis lupus familiaris; parameters: dose 5 mg/kg, route intravenous; details: dog, in vivo, iv; in short: as §2
[18] = Apparent elimination half life of compound was determined in rat at 25 mg/kg orally; format: ADME, organism-based; parameters: dose 25 mg/kg, route oral; details: in vivo, po; in short: as §2
[19] = Time of peak concentration of compound was determined in dog at 25 mg/kg orally; format: ADME, organism-based, Canis lupus familiaris; parameters: dose 25 mg/kg, route oral; details: in vivo, po; in short: as §1
Neutrophil collagenase = Neutrophil collagenase (Homo sapiens, UniProt P22894); assay: Inhibition of Matrix metalloprotease-8
In short: (§4)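 Each inhibitor concentration was tested in triplicate. IC50 came from a four-parameter logistic fit of data within a single experiment and is reported as the mean of the triplicate values.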

Stromelysin-1 = Stromelysin-1 (Homo sapiens, UniProt P08254); assay: Inhibition of Matrix metalloprotease-3; in short: as §4
[20] = Volume of distribution at steady state of compound was determined in monkey at 5 mg/kg intravenously admn.; format: ADME, organism-based; parameters: dose 5 mg/kg, route intravenous; details: simiiformes, in vivo, iv, read-out: Vdss; in short: as §3
[21] = In vivo inhibition of Matrix metalloprotease enzyme by Sponge-wrapped cartilage assay, compared to activity of RS-130830 (inactive) at 5 mg/kg. po. qd; format: functional
[22] = In vivo inhibitory activity against Matrix metalloprotease enzyme by dialysis implant assay, value is relative to activity of CGS-27023 (48+/-3) at 25 mg/kg. po; format: functional
[23] = Oral bioavailability of compound was determined in rat at 25 mg/kg orally; format: ADME, organism-based; details: in vivo, read-out: Bioavailabiility

Chain of Neutrophil collagenase (P22894 whole entry): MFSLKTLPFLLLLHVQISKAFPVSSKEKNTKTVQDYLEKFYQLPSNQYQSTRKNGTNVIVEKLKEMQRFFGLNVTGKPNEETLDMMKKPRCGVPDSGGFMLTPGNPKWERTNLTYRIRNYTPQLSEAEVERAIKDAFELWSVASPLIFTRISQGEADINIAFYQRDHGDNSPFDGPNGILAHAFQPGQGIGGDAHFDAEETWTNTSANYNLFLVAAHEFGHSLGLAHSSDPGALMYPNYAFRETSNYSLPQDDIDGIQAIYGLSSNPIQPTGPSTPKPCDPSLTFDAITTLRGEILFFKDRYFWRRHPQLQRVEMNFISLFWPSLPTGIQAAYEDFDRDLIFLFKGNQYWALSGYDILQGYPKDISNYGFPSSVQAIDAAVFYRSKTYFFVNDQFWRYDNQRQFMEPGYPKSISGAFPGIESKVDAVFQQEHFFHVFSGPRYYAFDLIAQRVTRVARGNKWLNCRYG
Chain of Stromelysin-1 (P08254 whole entry): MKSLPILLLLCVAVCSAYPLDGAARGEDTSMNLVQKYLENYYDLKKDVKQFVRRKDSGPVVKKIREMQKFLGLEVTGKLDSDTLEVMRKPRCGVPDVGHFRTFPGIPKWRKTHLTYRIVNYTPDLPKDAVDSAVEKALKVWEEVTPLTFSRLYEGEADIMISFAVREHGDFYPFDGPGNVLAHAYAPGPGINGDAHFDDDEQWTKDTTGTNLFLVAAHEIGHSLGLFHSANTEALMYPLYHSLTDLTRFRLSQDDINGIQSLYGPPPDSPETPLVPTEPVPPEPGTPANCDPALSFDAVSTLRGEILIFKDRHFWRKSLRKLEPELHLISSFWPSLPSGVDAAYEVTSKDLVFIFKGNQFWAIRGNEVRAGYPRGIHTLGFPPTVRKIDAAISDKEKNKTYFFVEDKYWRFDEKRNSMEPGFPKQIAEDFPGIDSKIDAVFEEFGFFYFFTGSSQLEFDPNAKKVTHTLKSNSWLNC
Chain of Matrix metalloproteinase-9 (P14780 whole entry): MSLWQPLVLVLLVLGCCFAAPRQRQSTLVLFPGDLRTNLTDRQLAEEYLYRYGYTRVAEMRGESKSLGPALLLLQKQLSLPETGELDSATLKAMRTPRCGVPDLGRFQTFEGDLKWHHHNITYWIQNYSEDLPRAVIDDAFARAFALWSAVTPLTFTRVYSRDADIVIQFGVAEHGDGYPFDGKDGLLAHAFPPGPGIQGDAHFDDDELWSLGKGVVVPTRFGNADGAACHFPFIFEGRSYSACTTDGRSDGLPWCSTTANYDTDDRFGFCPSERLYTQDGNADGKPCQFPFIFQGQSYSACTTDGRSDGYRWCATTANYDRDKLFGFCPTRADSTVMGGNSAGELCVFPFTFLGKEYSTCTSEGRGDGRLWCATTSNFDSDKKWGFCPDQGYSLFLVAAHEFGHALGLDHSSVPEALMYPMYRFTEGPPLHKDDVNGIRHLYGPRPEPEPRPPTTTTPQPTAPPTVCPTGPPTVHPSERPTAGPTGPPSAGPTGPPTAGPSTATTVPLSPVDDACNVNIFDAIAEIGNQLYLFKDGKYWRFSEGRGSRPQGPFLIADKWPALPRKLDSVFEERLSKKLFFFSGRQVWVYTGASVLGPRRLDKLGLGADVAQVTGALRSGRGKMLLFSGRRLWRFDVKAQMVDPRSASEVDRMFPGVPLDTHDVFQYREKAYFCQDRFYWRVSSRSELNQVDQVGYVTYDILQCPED

`O=C(NO)C1(S(=O)(=O)c2ccc(Oc3ccc(Cl)cc3)cc2)CCN(Cc2ccccc2)CC1` gave a Tmax [1] of 10 h, an AUC [2] of 640 µg·h/mL and an AUC [3] of 786 µg·h/mL. It also gave an AUC [4] of 899 µg·h/mL, a half-life [5] of 11.8 h and a clearance [6] of 0.1 mL/min/kg. It also gave an IC50 (Collagenase 3) of 1 nM, an AUC [7] of 1810 µg·h/mL and a C0 [8] of 329 µg/mL. The IC50 [9] was 7 nM, the Tmax [10] was 1.5 h and the half-life [11] was 7.14 h. For the same compound, the IC50 [12] was 1 nM, the AUC [13] was 1510 µg·h/mL and the clearance [14] was 0.3 mL/min/kg. It also gave a Tmax [15] of 5.7 h, a half-life [16] of 20.7 h and a half-life [17] of 13.5 h. The half-life [18] was 10.7 h, the Tmax [19] was 3.5 h and the IC50 (Neutrophil collagenase) was 1 nM. For the same compound, the IC50 (Stromelysin-1) was 55 nM, the Vd [20] was 0.2 L/kg and the inhibition in vivo at 5 mg/kg [21] was 24%. The inhibition in vivo at 25 mg/kg [22] was 53% and the bioavailability [23] was 55%.
